In ChEMBL document CHEMBL1148402, “Anti-AIDS agents. 52. Synthesis and anti-HIV activity of hydroxymethyl (3'R,4'R)-3',4'-di-O-(S)-camphanoyl-(+)-cis-khellactone derivatives” (J Med Chem, 2004):

Assays:
[1] = system: Human immunodeficiency virus 1; test: Concentration required to inhibit HIV-1 replication in acutely infected H9 lymphocytes by 50%; type: functional, organism-based
In short: (§1)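 H9 T-cells (3 × 10^5 cells/mL) in RPMI 1640 with 10% FCS at 37 °C, 5% CO2, infected with HIV-1 IIIB (125 TCID50). Medium replaced on days 1 and 4 post-infection. Supernatant p24 antigen capture read on day 6. EC50 is the concentration suppressing replication by 50%; TI = IC50/EC50. AZT run as positive control. Averages of at least two experiments.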

H9 = test: Concentration required to inhibit uninfected H9 cell growth by 50%; type: functional, cell-based; details: Homo sapiens
In short: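 Mock-infected H9 cells handled in parallel under the same conditions as the infection assay, without virus. Viability read by XTT on day 6. IC50 is the concentration toxic to 50% of mock-infected cells. Averages of at least two experiments.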

[2] = Therapeutic index (IC50/EC50) was determined; details: read-out: TI; in short: as §1
Rattus norvegicus [3] = test: Clearance in male Sprague-Dawley rats following an intravenous bolus dose at 10-20 mg/kg; type: ADME, organism-based; details: in vivo
Rattus norvegicus [4] = test: Volume distribution of compound in male Sprague-Dawley rats following an intravenous bolus dose at 10-20 mg/kg; type: ADME, organism-based; details: in vivo
In short: (§2)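 Adult male Sprague–Dawley rats (approx. 250 g) dosed iv at 10-20 mg/kg and orally as a suspension at 25 mg/kg. Nine 0.4 mL blood samples taken over 8 h. Plasma levels measured by reversed-phase HPLC with UV (320 nm) and fluorescence (ex 320/em 380 nm) detection. Detection limit approx. 50 ng/mL (UV) and 10 ng/mL (fluorescence) from 0.10 mL plasma. Parameters from noncompartmental analysis; half-life from the terminal log-linear phase; N=3–4 rats.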

Rattus norvegicus [5] = test: Vss in male Sprague-Dawley rats following an intravenous bolus dose at 10-20 mg/kg; type: ADME, organism-based; details: in vivo; in short: as §2
Rattus norvegicus [6] = test: Half-life in male Sprague-Dawley rats following an intravenous bolus dose at 10-20 mg/kg; type: ADME, organism-based; details: in vivo; in short: as §2
Rattus norvegicus [7] = test: Bioavailability in rat (Sprague-Dawley) (male) (dose 10-20 mg/kg); type: ADME, organism-based; details: in vivo; in short: as §2
[8] = Bioavailability in male Sprague-Dawley rats following an intravenous bolus dose at 10-20 mg/kg; type: ADME, organism-based; details: rat, in vivo; in short: as §2

**Q.** Which results are given for `Cc1c(CBr)c(=O)oc2c3c(ccc12)OC(C)(C)[C@H](OC(=O)C12CCC(C)(C(=O)O1)C2(C)C)[C@@H]3OC(=O)C12CCC(C)(C(=O)O1)C2(C)C` (stereo partly specified)?
**A.** EC50 [1]: 0.11 nM; IC50 (H9): > 20900 nM; selectivity ratio [2]: > 190000

**Q.** What does the source list for `Cc1cc(=O)oc2c3c(c(CN)cc12)OC(C)(C)[C@H](OC(=O)C12CCC(C)(C(=O)O1)C2(C)C)[C@@H]3OC(=O)C12CCC(C)(C(=O)O1)C2(C)C` (stereo partly specified)?
**A.** EC50 [1]: 148 nM; IC50 (H9): > 15000 nM; selectivity ratio [2]: > 102

**Q.** What does the source list for `CC1(C)Oc2ccc3ccc(=O)oc3c2[C@@H](OC(=O)C23CCC(C)(C(=O)O2)C3(C)C)[C@H]1OC(=O)C12CCC(C)(C(=O)O1)C2(C)C` (stereo partly specified)?
**A.** EC50 [1]: 49 nM; IC50 (H9): > 16100 nM; selectivity ratio [2]: > 328

**Q.** With `CCN(CC)Cc1cc2ccc3c(c2oc1=O)[C@@H](OC(=O)C12CCC(C)(C(=O)O1)C2(C)C)[C@@H](OC(=O)C12CCC(C)(C(=O)O1)C2(C)C)C(C)(C)O3` (stereo partly specified) as the compound, how does the EC50 [1] read?
**A.** Its EC50 is 3670 nM.

**Q.** And the IC50 (H9)?
**A.** The IC50 was greater than 14100 nM.

**Q.** And the selectivity ratio [2]?
**A.** Its selectivity ratio is greater than 4.

**Q.** With `CC1(C)Oc2ccc3cc(CO)c(=O)oc3c2[C@@H](OC(=O)C23CCC(C)(C(=O)O2)C3(C)C)[C@H]1OC(=O)C12CCC(C)(C(=O)O1)C2(C)C` (stereo partly specified) as the compound, how does the EC50 [1] read?
**A.** The EC50 was 29 nM.

**Q.** What about the IC50 (H9) of the same compound?
**A.** Its IC50 is 23000 nM.

**Q.** What about the selectivity ratio [2] of the same compound?
**A.** Its selectivity ratio is 806.

**Q.** With `CC1(C)Oc2ccc3cc(CBr)c(=O)oc3c2[C@@H](OC(=O)C23CCC(C)(C(=O)O2)C3(C)C)[C@H]1OC(=O)C12CCC(C)(C(=O)O1)C2(C)C` (stereo partly specified) as the compound, how does the EC50 [1] read?
**A.** Its EC50 is 59 nM.

**Q.** And the IC50 (H9)?
**A.** The IC50 was greater than 11100 nM.

**Q.** And the selectivity ratio [2]?
**A.** Its selectivity ratio is greater than 186.

**Q.** With `CC(=O)OCc1c(C)c2ccc3c(c2oc1=O)[C@@H](OC(=O)C12CCC(C)(C(=O)O1)C2(C)C)[C@@H](OC(=O)C12CCC(C)(C(=O)O1)C2(C)C)C(C)(C)O3` (stereo partly specified) as the compound, how does the EC50 [1] read?
**A.** The EC50 was 26 nM.

**Q.** What about the IC50 (H9) of the same compound?
**A.** The IC50 was 14800 nM.

**Q.** And the selectivity ratio [2]?
**A.** The selectivity ratio was 567.

**Q.** Which EC50 [1] does the source give for `CC(=O)OCc1cc2c(C)cc(=O)oc2c2c1OC(C)(C)[C@H](OC(=O)C13CCC(C)(C(=O)O1)C3(C)C)[C@@H]2OC(=O)C12CCC(C)(C(=O)O1)C2(C)C` (stereo partly specified) here?
**A.** The EC50 was 544 nM.

**Q.** What about the IC50 (H9) of the same compound?
**A.** The IC50 was greater than 14100 nM.

**Q.** What about the selectivity ratio [2] of the same compound?
**A.** Its selectivity ratio is greater than 26.

**Q.** With `Cc1cc(=O)oc2c3c(c(CBr)cc12)OC(C)(C)[C@H](OC(=O)C12CCC(C)(C(=O)O1)C2(C)C)[C@@H]3OC(=O)C12CCC(C)(C(=O)O1)C2(C)C` (stereo partly specified) as the compound, how does the EC50 [1] read?
**A.** The EC50 was 156 nM.

**Q.** What about the IC50 (H9) of the same compound?
**A.** The IC50 was greater than 13700 nM.

**Q.** And the selectivity ratio [2]?
**A.** Its selectivity ratio is greater than 88.

**Q.** What does the source list for `Cc1cc(=O)oc2c3c(c(CO)cc12)OC(C)(C)[C@H](OC(=O)C12CCC(C)(C(=O)O1)C2(C)C)[C@@H]3OC(=O)C12CCC(C)(C(=O)O1)C2(C)C` (stereo partly specified)?
**A.** CL (Rattus norvegicus [3]): 284 L/h/kg; Vd (Rattus norvegicus [4]): 5.9 L/kg; EC50 [1]: 111 nM; Vss (Rattus norvegicus [5]): 3.89 L/kg; T1/2 (Rattus norvegicus [6]): 0.867 h; IC50 (H9): > 15000 nM; selectivity ratio [2]: > 135; F (Rattus norvegicus [7]): Not detected

**Q.** Which results are given for `CC1(C)Oc2ccc3cc(CN)c(=O)oc3c2[C@@H](OC(=O)C23CCC(C)(C(=O)O2)C3(C)C)[C@H]1OC(=O)C12CCC(C)(C(=O)O1)C2(C)C` (stereo partly specified)?
**A.** EC50 [1]: 677 nM; IC50 (H9): > 15400 nM; selectivity ratio [2]: > 23

**Q.** Which CL (Rattus norvegicus [3]) does the source give for `Cc1c(CO)c(=O)oc2c3c(ccc12)OC(C)(C)[C@H](OC(=O)C12CCC(C)(C(=O)O1)C2(C)C)[C@@H]3OC(=O)C12CCC(C)(C(=O)O1)C2(C)C` (stereo partly specified) here?
**A.** The CL was 284 L/h/kg.

**Q.** And the Vd (Rattus norvegicus [4])?
**A.** The Vd was 22.9 L/kg.

**Q.** What about the EC50 [1] of the same compound?
**A.** Its EC50 is 4 nM.

**Q.** And the Vss (Rattus norvegicus [5])?
**A.** Its Vss is 18.5 L/kg.

**Q.** And the T1/2 (Rattus norvegicus [6])?
**A.** Its T1/2 is 3.12 h.

**Q.** And the IC50 (H9)?
**A.** The IC50 was 24900 nM.

**Q.** And the selectivity ratio [2]?
**A.** The selectivity ratio was 5800.

**Q.** What about the bioavailability [8] of the same compound?
**A.** The bioavailability was 15%.

**Q.** Which results are given for `CC(=O)OCc1cc2ccc3c(c2oc1=O)[C@@H](OC(=O)C12CCC(C)(C(=O)O1)C2(C)C)[C@@H](OC(=O)C12CCC(C)(C(=O)O1)C2(C)C)C(C)(C)O3` (stereo partly specified)?
**A.** EC50 [1]: 17 nM; IC50 (H9): 11600 nM; selectivity ratio [2]: 676

**Q.** Which Vd (Rattus norvegicus [4]) does the source give for `Cc1cc(=O)oc2c3c(ccc12)OC(C)(C)[C@H](OC(=O)C12CCC(C)(C(=O)O1)C2(C)C)[C@@H]3OC(=O)C12CCC(C)(C(=O)O1)C2(C)C` (stereo partly specified) here?
**A.** The Vd was 12 L/kg.

**Q.** What about the EC50 [1] of the same compound?
**A.** Its EC50 is 1.5 nM.

**Q.** And the Vss (Rattus norvegicus [5])?
**A.** Its Vss is 10.1 L/kg.

**Q.** What about the T1/2 (Rattus norvegicus [6]) of the same compound?
**A.** The T1/2 was 2.42 h.

**Q.** And the IC50 (H9)?
**A.** Its IC50 is 23600 nM.

**Q.** And the F (Rattus norvegicus [7])?
**A.** The F was “Not detected”.

**Q.** With `Cc1cn([C@H]2C[C@H](N=[N+]=[N-])[C@@H](CO)O2)c(=O)[nH]c1=O` [ZIDOVUDINE] as the compound, how does the EC50 [1] read?
**A.** The EC50 was 187 nM.
